Screens from PubChem.
In the library only some 2.6% were active in any assay of this set; here they are far more common.
Myeloid diff 2 – induction of myeloid progenitor differentiation, primary screen, cell-based, flow cytometry, MLPCN library | calls only at 10 µM | 360,000 compounds, 1% hits | ER-HoxA9 myeloid progenitors, lysozyme-GFP differentiation | AID 624256, 2012;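 active = normalized GFP-positive differentiation at or above the plate's own cutoff, the solvent-only control mean plus 3 SD; inconclusive = no clear call, values can overlap the other calls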;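 note: cells exposed to compound for four days before flow analysis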
Rin1-Abl PPI inh – inhibitors of Rin1-Abl protein binding, primary screen, biochemical, TR-FRET; AID 588664, 2011; 360,000 compounds, 0.4% hits; inhibition, % at 7.35 µM; in the data active = inhibition above about 5%, passing the limit was not always enough
GRK2 aptamer HTS – compounds blocking aptamer binding on GRK2 – biochemical, human GRK2, bead flow cytometry, HTS, primary screen | inhibition of aptamer binding, % at 10 µM | FAM-aptamer displacement from GRK2 | 330,000 compounds, 0.59% hits | Beta-adrenergic receptor kinase 1 (Homo sapiens), P25098;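 active = inhibition of aptamer binding above 40%, roughly 3 SD of noise, on plates passing a quality check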;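 note: median bead fluorescence of bound FAM aptamer so fluorescent compounds give negative values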
SKN-1 block – suppressors of acrylamide-induced Pgst-4::GFP reporter in worms, primary screen, SKN-1 inhibitor project, whole organism, uHTS, GFP/RFP fluorescence ratio, strain VP596; inhibition, % at 21.8 µM; AID 624304, 2012; 360,000 compounds, 0.49% hits; C. elegans VP596 Pgst-4::GFP/RFP ratio, 24 h;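 active = interference check ratio from 0.5 to 1.5 plus GFP to RFP signal ratio inhibition reaching or exceeding a fixed threshold, cut at about 30% in these data, passing the limit was not always enough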
Rce1 inh – yeast Rce1p protease inhibitors, primary screen, biochemical, fluorescence, cell-free homogeneous | yeast membranes, quenched prenylated peptide cleavage fluorescence | 290,000 compounds, 0.27% hits | CAAX prenyl protease 2 (Saccharomyces cerevisiae (strain ATCC 204508 / S288c)), Q03530 | calls only;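 active = fall in fluorescence gain of 50% or more versus controls, with final raw signal at or below 3038400; inconclusive = same 50% fall but final raw signal above 3038400; inactive = fall in fluorescence gain under 50%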;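 note: plate controls were neutral control wells for no effect and wells lacking membranes for full effect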
Target sequence (Q03530 whole entry, looked up): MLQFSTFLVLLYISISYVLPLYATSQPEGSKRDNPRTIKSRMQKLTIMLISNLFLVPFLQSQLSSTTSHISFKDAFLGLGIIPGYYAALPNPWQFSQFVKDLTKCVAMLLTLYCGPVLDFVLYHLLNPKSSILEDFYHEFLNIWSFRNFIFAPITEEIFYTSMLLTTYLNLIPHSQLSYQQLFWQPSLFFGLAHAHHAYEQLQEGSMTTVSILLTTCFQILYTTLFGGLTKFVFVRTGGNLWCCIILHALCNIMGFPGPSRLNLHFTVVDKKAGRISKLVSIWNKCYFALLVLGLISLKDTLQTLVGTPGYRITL
T cell modulator – modulators of CD8 T cell-vesicle binding, primary screen, mouse 2C CD8+ T cells, flow cytometry. 2C CD8+ T cell-vesicle binding; active compounds read low. response (vesicle binding), % at 7 µM. 330,000 compounds, 0.068% hits. AID 2052, 2009;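 active = response, share of CD8 T cells binding vesicles, and their 90th percentile fluorescence all below set limits, cut at about 80% in these data, passing the limit was not always enough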;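 note: values below 100% mean blocked vesicle binding to the CD8+ T cells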
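incubation = binding step 1.5 h, 37 °C, antibody labelling 20 min, ice | test system = 2C mouse CD8+ T cells | read-out basis = percent CD8+ FL2 mean versus row control | controls = Peptide-free naked vesicles (low) and QL9 vesicles with 0.7% DMSO vehicle (high) | detection = flow cytometry of vesicle-bound cells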
GRK2 inh confirm – GRK2 aptamer-displacing inhibitors, retest, confirmation, biochemical, cherry pick 1, bead flow cytometry; shares compounds with GRK2 aptamer HTS; bead-bound GRK2, FAM-aptamer displacement; aptamer displacement, % at 10 µM; 2,000 compounds, 4% hits;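 active = aptamer displacement above 40%, near three times the noise of non-fluorescent compounds, on plates passing quality checks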;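 note: negative values mostly reflect intrinsic compound fluorescence rather than true enhancement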
Aptamer quench 1 – quenches fluorescent RNA aptamer, GRK2 hit artifact; shares compounds with GRK2 aptamer HTS; Fluorescent RNA aptamer beads, quenching, flow cytometry; active compounds read high; fluorescence change (kMESF span), kMESF (concentration not given with the values); 110 tested, under 10 active; AID 504521;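 active = compounds whose bead fluorescence drops by more than 37 kMESF across the dose range, marking them as dye quenchers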
Aptamer quench SP – quenches fluorescent RNA aptamer, GRK2 hit artifact | shares compounds with GRK2 aptamer HTS | AID 504580 | fluorescence response (% of DMSO), % at 10 µM | 2,000 tested, under 10 active | Carboxyfluorescein RNA aptamer on beads, flow cytometry quenching; active compounds read low;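 active = compounds that quench the bead-bound fluorescent RNA probe, cutting fluorescence to under half of the solvent control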;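 note: counterscreen run without GRK2 so only probe quenching by compound is measured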
Rin1 Abl conf – Rin1-Abl binding inhibitor retest, confirmation, biochemical, TR-FRET | AID 602124, 2011 | shares compounds with Rin1-Abl PPI inh | purified proteins | 1,300 compounds, 49% hits | inhibition, % at 7.35 µM
GFP quench – GFP fluorescence inhibitors and quenchers, artefact control for Rin1-Abl interaction inhibitor project, biochemical; shares compounds with Rin1-Abl PPI inh; inhibitors/quenchers counterscreen; inhibition, % at 6.75 µM; 1,300 compounds, 8.5% hits;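 note: ABL1-eGFP fusion protein alone without its partner RIN1-SBP; 0% = protein with vehicle and 100% = wells lacking protein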
GFP quench DR – GFP fluorescence inhibitors and quenchers, dose response, artefact control for Rin1-Abl interaction inhibitor project, biochemical; shares compounds with Rin1-Abl PPI inh; GFP fluorescence interference/quenching counterscreen; IC50, µM; 230 tested, under 10 active; call rule not given here;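 note: ABL1-eGFP fusion protein alone without its RIN1 binding partner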
* = called active by the depositor; i = inactive; ? = inconclusive; . = no result shown; + = active, no number. Cut-off read from the data, not from the text of the source, unless noted: active = inhibition above about 6.5%; inactive = the rest.

SMILES | Myeloid diff 2 | Rin1-Abl PPI inh | GRK2 aptamer HTS | SKN-1 block | Rce1 inh | T cell modulator | Rin1 Abl conf | GFP quench | others
CC(Cc1ccc(O)cc1)NCC(O)c1ccc(O)c(O)c1 (stereo not given) | i | 14* | . | 4 | . | . | 9.3* | 4
Nc1c(C(=O)NCCN2CCOCC2)c2nc3ccccc3nc2n1Cc1ccccc1 | i | -5 | 0 | 11 | i | 999 | . | .
COc1ccc2[nH]c3c(c2c1)CCNC3 | i | -1 | 0 | 0 | . | 664 | . | .
O=c1[nH]c2ccccc2n1C1CCN(C(c2ccccc2)c2nnnn2-c2ccc3c(c2)OCCO3)CC1 (stereo not given) | i | 6 | . | 3 | . | . | . | .
CCC(C)NC(=O)c1c(N)n(CC2CCCO2)c2nc3ccccc3nc12 (stereo not given) | i | 5.7* | 5 | 21 | i | 210 | 3 | -1
CCC(C)NC(=O)c1c(N)n(CCCOC)c2nc3ccccc3nc12 (stereo not given) | i | 27* | 2 | 17 | i | 164 | 2 | -1
Cc1ccsc1C(=O)C1CCCN(Cc2cnc(N(C)C)s2)C1 (stereo not given) | . | . | 1 | . | i | 539 | . | .
Cc1ccc(-c2cc(-c3ccc(C)cc3)[n+](-c3ccccc3)c(-c3ccc(C)cc3)c2)cc1 | ? | 4 | 0 | 11 | + | 153 | . | .
C[C@H](CO)N1C[C@H](C)[C@@H](CN(C)C(=O)Oc2ccc3ccccc3c2)OCc2cn(nn2)CCCC1=O | i | 1 | . | -2 | . | . | . | .
O=C1NC(=O)C(=Cc2ccc(-c3cc(Cl)ccc3[N+](=O)[O-])o2)C(=O)N1 | + | -2 | . | -1 | i | . | . | .
O=C1N[C@H](Cc2ccccc2)C(=O)N2[C@@H]3[C@H](C[C@@H]12)c1ccccc1N3OOSc1ccccc1 | i | 4 | 0 | -29 | i | 631 | . | .
COC(=O)C1=C(c2ccc(F)cc2OCc2ccccc2)C[C@@H]2CC[C@H]1N2C(=O)NC1CCN(Cc2ccccc2)CC1 | i | 4 | 0 | 23 | . | 150 | . | .
Cc1cccc(C)c1-n1nnnc1C(c1ccccc1OC(F)(F)F)N1CCC(n2c(=O)[nH]c3ccccc32)CC1 (stereo not given) | i | 3 | . | 15 | . | . | . | .
O=c1c2ccccc2nc(CSc2ncnc3nc[nH]c23)n1-c1ccccc1 | i | 7.6* | 2 | -38 | i | 536 | -1 | -1
CSc1ncc(CN2CCCC(C(=O)c3cccc(Cl)c3)C2)cn1 (stereo not given) | i | 0 | 0 | 3 | i | 626 | . | .
Cn1ncnc2c(=O)n(C)c(=O)nc1-2 | ? | 29* | 61* | -2 | i | 240 | 48* | 1 | GRK2 inh confirm=73*;Aptamer quench 1=-1.8;Aptamer quench SP=87;GFP quench DR=>68
COP(=O)(OC)C(NS(=O)(=O)c1ccccc1)C(Cl)(Cl)Cl (stereo not given) | i | 8.0* | 2 | 13 | i | 161 | 0 | -1
O=c1[nH]c2ccccc2n1C1CCN(C(c2nnnn2-c2ccc3c(c2)OCCO3)C2CC2)CC1 (stereo not given) | i | 17* | . | 14 | . | . | 20* | 1 | GFP quench DR=>68
COc1ccc(-n2nnnc2C(C2CC2)N2CCC(n3c(=O)[nH]c4ccccc43)CC2)cc1 (stereo not given) | i | 20* | . | -1 | . | . | 24* | 0 | GFP quench DR=>67
O=c1[nH]sc2cc(F)ccc12 | ? | -1 | . | -4 | i | . | . | .
CSc1nc(N)c(N=Nc2ccc([As](=O)(O)O)cc2)c(=O)[nH]1 | i | 3 | 5 | 3 | i | 156 | . | .
CCN(CC)C(=O)c1ccc(NC(=O)c2cc(S(=O)(=O)N3CCCCCC3)ccc2OC)cc1 | i | 86* | 1 | 17 | i | 274 | 90* | 0 | GFP quench DR=>68
O=C1NC(=O)C(CCc2ccncc2)(CCc2ccncc2)C(=O)N1CCc1ccccc1 | i | 1 | 0 | -15 | i | 467 | . | .
Cc1ccc(NC(=O)CC[C@H]2O[C@@H](n3cnc4c(NC(=O)c5ccccc5)ncnc43)[C@H](O)[C@@H]2O)cc1C | i | 3 | . | 6 | . | . | . | .
CCC(C)NC(=O)c1c(N)n(Cc2ccc3c(c2)OCO3)c2nc3ccccc3nc12 (stereo not given) | i | 8.5* | 6 | 20 | i | 389 | 0 | 0
SMILES | Myeloid diff 2 | Rin1-Abl PPI inh | GRK2 aptamer HTS | SKN-1 block | Rce1 inh | T cell modulator | Rin1 Abl conf | GFP quench | others
COC(=O)C1=C(C(=O)OC)C2OC1c1cc3ccccc3cc12 | ? | 3 | . | -21 | . | . | . | .
COc1ccc(-c2nc3ccc(Br)cn3c2CC(=O)N2CCCC2)cc1OC | i | . | . | -16 | . | . | . | .
CCOc1cc(C(=O)N2CCC3(CC2)OCCO3)cc(OCC)c1OCC | i | 1 | 62* | -7 | i | 301 | . | . | GRK2 inh confirm=-2;Aptamer quench SP=105
CN1C(=O)C(=Cc2sc(=O)n(-c3ccccc3)c2N2CCCCC2)C(=O)N(C)C1=O | i | -4 | . | 38* | i | . | . | .
Cc1ccccc1N1C(=O)/C(=C/c2ccco2)C(=O)NC1=S | . | . | 100* | . | i | 330 | . | .
COC(=O)CCCCC1SCC(NC(=O)c2ccccc2)C1Cl (stereo not given) | i | 9.2* | 0 | 2 | i | 366 | 14* | -2
CN(C)c1ccc(-[n+]2c(-c3ccccc3)cc(-c3ccccc3)cc2-c2ccccc2)cc1 | ? | -7 | . | -20 | . | . | . | .
C=CCOC(=O)N1Cc2ccccc2-n2nncc2C1 | i | 0 | . | -6 | . | . | . | .
